Assay results from the array DNA melting data of Ke et al. (doi:10.1101/2024.01.08.574731).

Columns and labels:
[1] = folding enthalpy; higher = less favourable; fluorescence melt of hairpins on a sequencing array, two-state fit; details: sodium 0.088 M
How it was run: (§1)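 Library hairpins on a sequenced MiSeq flow cell carried annealed Cy3 and quencher oligos, and their Cy3 fluorescence was imaged in 50 mM Na-HEPES pH 8.0 with 25 mM NaCl, in 2.5 °C steps up to 60 °C. Signals were normalised to Cy3 before quenching and to control constructs. Melting temperature and folding enthalpy were obtained from bootstrapped two-state fits, combined by inverse-variance weighting across four replicates, and the fitted temperatures were then raised by 9.35 °C to match UV melts.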

[2] = melting temperature; fluorescence melt of hairpins on a sequencing array, two-state fit, raised by 9.35 °C to match UV melts; details: sodium 0.088 M
How it was run: as §1

Sequence | folding enthalpy [1] [kcal/mol] | Tm [2] [°C]
GATCTAAAGGTAGATC ((((((....)))))) | -18.5 | 33.9
GATCTAAAGTAGATC ((((((...)))))) | -22.2 | 37.1
GATCTAAATTAGATC ((((((...)))))) | -21.3 | 37.8
GATCTAACCGTAGATC ((((((....)))))) | -25.1 | 38
GATCTAACTCTAGATC ((((((....)))))) | -21.1 | 39.6
GATCTAACTGTAGATC ((((((....)))))) | -24.2 | 39.1
GATCTAAGCCTAGATC ((((((....)))))) | -31.9 | 39.1
GATCTAAGGATAGATC ((((((....)))))) | -21.9 | 34
GATCTAAGGTAGATC ((((((...)))))) | -20.8 | 37.6
GATCTAAGTGTAGATC ((((((....)))))) | -28.5 | 39.3
GATCTAATCTTAGATC ((((((....)))))) | -35.3 | 43.6
GATCTAATGTAGATC ((((((...)))))) | -25.5 | 36.6
GATCTAATTTTAGATC ((((((....)))))) | -34.2 | 44
GATCTACAAATAGATC ((((((....)))))) | -25.4 | 36.6
GATCTACACCTAGATC ((((((....)))))) | -39.5 | 42.5
GATCTACACGTAGATC ((((((....)))))) | -35.6 | 50.5
GATCTACACTAGATC ((((((...)))))) | -20.8 | 41.7
GATCTACAGCTAGATC ((((((....)))))) | -31.8 | 35.1

Sequence | folding enthalpy [1] [kcal/mol] | Tm [2] [°C]
GATCTACAGGTAGATC ((((((....)))))) | -37.6 | 48.8
GATCTACATATAGATC ((((((....)))))) | -35.4 | 40.8
GATCTACCACTAGATC ((((((....)))))) | -30.6 | 39.7
GATCTACCCATAGATC ((((((....)))))) | -35.8 | 41.4
GATCTACCGTAGATC ((((((...)))))) | -31.6 | 39.1
GATCTACGAAAGTATATC (((.(((....))).))) | -22.4 | 32.5
GATCTACTGTTAGATC ((((((....)))))) | -32.4 | 40.9
GATCTACTTTAGATC ((((((...)))))) | -30.1 | 41.7
GATCTAGCCATAGATC ((((((....)))))) | -41 | 49.3
GATCTAGCGATAGATC ((((((....)))))) | -34.7 | 46
GATCTAGCGCTAGATC ((((((....)))))) | -45.9 | 53.6
GATCTAGCGGTAGATC ((((((....)))))) | -32.2 | 44
GATCTAGCTGTAGATC ((((((....)))))) | -32.8 | 39.9
GATCTAGGAAACCAGATC (((((.(....).))))) | -25.3 | 34.6
GATCTAGGAATAGATC ((((((....)))))) | -29.3 | 42.9
GATCTAGGATAGATC ((((((...)))))) | -32.1 | 48.7
GATCTAGGGATAGATC ((((((....)))))) | -30.8 | 42.3
GATCTAGGGGTAGATC ((((((....)))))) | -30.2 | 36.4
